Measured values published in ChEMBL document CHEMBL1629686, “Substrate selectivity and a novel role in inhibitor discrimination by residue 237 in the KPC-2 beta-lactamase” (Antimicrob Agents Chemother, 2010).
In brackets after ≈: the same amount, converted by molar mass.

Assays:
Escherichia coli [1] = assay: Antimicrobial activity against Escherichia coli DH10B harboring beta-lactamase KPC-2 T237S mutant by agar dilution method; format: functional; details: K-12 DH10B
Outline: (§1)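 LB agar dilution MICs followed CLSI criteria, with inocula applied by Steers replicator. […] Piperacillin-tazobactam was tested at an 8:1 ratio. Wild-type and mutant blaKPC-2 were carried on pBC SK(+), or wild type on pBR322-catI, in E. coli DH10B.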

Escherichia coli [2] = assay: Antimicrobial activity against Escherichia coli DH10B by agar dilution method; format: functional; details: K-12 DH10B; outline: as §1
Escherichia coli [3] = assay: Antimicrobial activity against Escherichia coli DH10B harboring beta-lactamase KPC-2 T237D mutant by agar dilution method; format: functional; details: K-12 DH10B; outline: as §1
Escherichia coli [4] = assay: Antimicrobial activity against Escherichia coli DH10B harboring beta-lactamase KPC-2 T237K mutant by agar dilution method; format: functional; details: K-12 DH10B; outline: as §1
Escherichia coli [5] = assay: Antimicrobial activity against Escherichia coli DH10B harboring beta-lactamase KPC-2 T237G mutant by agar dilution method; format: functional; details: K-12 DH10B; outline: as §1
Escherichia coli [6] = assay: Antimicrobial activity against Escherichia coli DH10B harboring beta-lactamase KPC-2 T237C mutant by agar dilution method; format: functional; details: K-12 DH10B; outline: as §1
Escherichia coli [7] = assay: Antimicrobial activity against Escherichia coli DH10B harboring beta-lactamase KPC-2 T237P mutant by agar dilution method; format: functional; details: K-12 DH10B; outline: as §1
Escherichia coli [8] = assay: Antimicrobial activity against Escherichia coli DH10B harboring beta-lactamase KPC-2 T237Y mutant by agar dilution method; format: functional; details: K-12 DH10B; outline: as §1
Escherichia coli [9] = assay: Antimicrobial activity against Escherichia coli DH10B harboring beta-lactamase KPC-2 T237W mutant by agar dilution method; format: functional; details: K-12 DH10B; outline: as §1
Escherichia coli [10] = assay: Antimicrobial activity against Escherichia coli DH10B harboring plasmid pBC SK(+) carrying wild type beta-lactamase KPC-2 by agar dilution method; format: functional; details: K-12 DH10B; outline: as §1
Escherichia coli [11] = assay: Antimicrobial activity against Escherichia coli DH10B harboring plasmid pBR322-catI carrying beta-lactamase KPC-2 by agar dilution method; format: functional; details: K-12 DH10B; outline: as §1
Escherichia coli [12] = assay: Antimicrobial activity against Escherichia coli DH10B harboring beta-lactamase KPC-2 T237R mutant by agar dilution method; format: functional; details: K-12 DH10B; outline: as §1
Escherichia coli [13] = assay: Antimicrobial activity against Escherichia coli DH10B harboring beta-lactamase KPC-2 T237V mutant by agar dilution method; format: functional; details: K-12 DH10B; outline: as §1
Escherichia coli [14] = assay: Antimicrobial activity against Escherichia coli DH10B harboring beta-lactamase KPC-2 T237M mutant by agar dilution method; format: functional; details: K-12 DH10B; outline: as §1
Escherichia coli [15] = assay: Antimicrobial activity against Escherichia coli DH10B harboring beta-lactamase KPC-2 T237L mutant by agar dilution method; format: functional; details: K-12 DH10B; outline: as §1
Escherichia coli [16] = assay: Antimicrobial activity against Escherichia coli DH10B harboring beta-lactamase KPC-2 T237H mutant by agar dilution method; format: functional; details: K-12 DH10B; outline: as §1
Escherichia coli [17] = assay: Antimicrobial activity against Escherichia coli DH10B harboring beta-lactamase KPC-2 T237E mutant by agar dilution method; format: functional; details: K-12 DH10B; outline: as §1
Escherichia coli [18] = assay: Antimicrobial activity against Escherichia coli DH10B harboring beta-lactamase KPC-2 T237A mutant by agar dilution method; format: functional; details: K-12 DH10B; outline: as §1
Escherichia coli [19] = assay: Antimicrobial activity against Escherichia coli DH10B harboring beta-lactamase KPC-2 T237F mutant by agar dilution method; format: functional; details: K-12 DH10B; outline: as §1
Escherichia coli [20] = assay: Antimicrobial activity against Escherichia coli DH10B harboring beta-lactamase KPC-2 T237N mutant by agar dilution method; format: functional; details: K-12 DH10B; outline: as §1
Klebsiella pneumoniae [21] = assay: Antimicrobial activity against Klebsiella pneumoniae 1534 expressing beta-lactamase KPC-2 by agar dilution method; format: functional
Outline: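 MICs were determined by LB agar dilution following CLSI criteria, with a Steers replicator. […] Piperacillin-tazobactam was kept at an 8:1 ratio.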

Escherichia coli [22] = assay: Antimicrobial activity against Escherichia coli DH10B harboring plasmid […] by agar dilution method; format: functional; details: K-12 DH10B; outline: as §1
Escherichia coli [23] = assay: Antimicrobial activity against Escherichia coli DH10B harboring beta-lactamase KPC-2 T237I mutant by agar dilution method; format: functional; details: K-12 DH10B; outline: as §1
Escherichia coli [24] = assay: Antimicrobial activity against Escherichia coli DH10B harboring beta-lactamase KPC-2 T237Q mutant by agar dilution method; format: functional; details: K-12 DH10B; outline: as §1
Klebsiella pneumoniae [25] = assay: Activity of Klebsiella pneumoniae 1534 beta-lactamase KPC-2 T237A mutant by spectrophotometric analysis
Outline: (§2)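 Purified KPC-2 variant enzymes (periplasmic lysate from E. coli, preparative isoelectric focusing). Hydrolysis followed by diode-array spectrophotometry in 10 mM PBS, pH 7.4, room temperature. Enzyme at 10 nM with substrate in molar excess for pseudo-first-order conditions. Vmax and Km came from a nonlinear least-squares Michaelis-Menten fit.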

Klebsiella pneumoniae [26] = assay: Activity of Klebsiella pneumoniae 1534 beta-lactamase KPC-2 T237S mutant by spectrophotometric analysis; outline: as §2
Klebsiella pneumoniae [27] = assay: Ratio of Kcat/Km for Klebsiella pneumoniae 1534 beta-lactamase KPC-2 T237S mutant by spectrophotometric analysis; outline: as §2
Klebsiella pneumoniae [28] = assay: Selectivity index, Ratio of Kcat/Km for Klebsiella pneumoniae 1534 beta-lactamase KPC-2 T237S mutant to ratio of Kcat/Km for Klebsiella pneumoniae 1534 beta-lactamase KPC-2 by spectrophotometric analysis
Outline: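 Kinetics used purified enzymes in 10 mM PBS, pH 7.4, room temperature, with 10 nM enzyme and substrate in excess. Km and Vmax came from a Michaelis-Menten fit. kcat/Km of the variant was compared with wild type as ΔΔG = −RT ln of the kcat/Km ratio.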

Klebsiella pneumoniae [29] = assay: Ratio of Kcat/Km for Klebsiella pneumoniae 1534 beta-lactamase KPC-2 T237A mutant by spectrophotometric analysis; outline: as §2
[30] = Inhibition of Klebsiella pneumoniae 1534 beta-lactamase KPC-2 T237S mutant by competitive assay
Outline: (§3)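 Direct competition assay at steady state with purified enzyme at 10 nM. Inhibitor was varied from 5 μM to 5 mM, with nitrocefin 100 μM final as reporter substrate. 1/v0 was plotted against [I], and Ki(observed) was taken as y-intercept divided by slope. This was corrected by 1 + [S]/Km(nitrocefin).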

Klebsiella pneumoniae [31] = assay: Ratio of Ki for Klebsiella pneumoniae 1534 beta-lactamase KPC-2 T237S mutant to Ki for Klebsiella pneumoniae wild type beta-lactamase KPC-2 by competitive assay; outline: as §3
Klebsiella pneumoniae [32] = assay: Ratio of Ki for Klebsiella pneumoniae 1534 beta-lactamase KPC-2 T237A mutant to Ki for wild type Klebsiella pneumoniae beta-lactamase KPC-2 by competitive assay
[33] = Inhibition of Klebsiella pneumoniae 1534 beta-lactamase KPC-2 T237A mutant by competitive assay; outline: as §3

Compound	MIC (Escherichia coli [1]) [µg/mL]	MIC (Escherichia coli [2]) [µg/mL]	MIC (Escherichia coli [3]) [µg/mL]	MIC (Escherichia coli [4]) [µg/mL]	MIC (Escherichia coli [5]) [µg/mL]	MIC (Escherichia coli [6]) [µg/mL]	MIC (Escherichia coli [7]) [µg/mL]	MIC (Escherichia coli [8]) [µg/mL]	MIC (Escherichia coli [9]) [µg/mL]	MIC (Escherichia coli [10]) [µg/mL]	MIC (Escherichia coli [11]) [µg/mL]	MIC (Escherichia coli [12]) [µg/mL]	MIC (Escherichia coli [13]) [µg/mL]	MIC (Escherichia coli [14]) [µg/mL]	MIC (Escherichia coli [15]) [µg/mL]	MIC (Escherichia coli [16]) [µg/mL]	MIC (Escherichia coli [17]) [µg/mL]	MIC (Escherichia coli [18]) [µg/mL]	MIC (Escherichia coli [19]) [µg/mL]	MIC (Escherichia coli [20]) [µg/mL]	other results
C[C@@H](O)[C@H]1C(=O)N2C(C(=O)O)=C(S[C@@H]3CN[C@H](C(=O)Nc4cccc(C(=O)O)c4)C3)[C@H](C)[C@H]12	0.5 (≈ 1.05 µM)	0.06 (≈ 0.126 µM)	0.06 (≈ 0.126 µM)	0.06 (≈ 0.126 µM)	0.06 (≈ 0.126 µM)	0.06 (≈ 0.126 µM)	0.06 (≈ 0.126 µM)	0.06 (≈ 0.126 µM)	0.06 (≈ 0.126 µM)	0.25 (≈ 0.526 µM)	2 (≈ 4.21 µM)	0.06 (≈ 0.126 µM)	0.06 (≈ 0.126 µM)	0.06 (≈ 0.126 µM)	0.06 (≈ 0.126 µM)	0.06 (≈ 0.126 µM)	0.06 (≈ 0.126 µM)	0.06 (≈ 0.126 µM)	0.06 (≈ 0.126 µM)	0.06 (≈ 0.126 µM)	MIC (Klebsiella pneumoniae [21]): 8 µg/mL (≈ 16.8 µM); MIC (Escherichia coli [22]): 0.06 µg/mL (≈ 0.126 µM); MIC (Escherichia coli [23]): 0.06 µg/mL (≈ 0.126 µM); MIC (Escherichia coli [24]): 0.06 µg/mL (≈ 0.126 µM)
CO/N=C(\C(=O)N[C@@H]1C(=O)N2C(C(=O)O)=C(COC(C)=O)CS[C@H]12)c1csc(N)n1 [CEFOTAXIME]	1 (≈ 2.2 µM)	0.06 (≈ 0.132 µM)	0.125 (≈ 0.274 µM)	0.06 (≈ 0.132 µM)	0.06 (≈ 0.132 µM)	0.06 (≈ 0.132 µM)	0.06 (≈ 0.132 µM)	0.06 (≈ 0.132 µM)	0.06 (≈ 0.132 µM)	2 (≈ 4.39 µM)	8 (≈ 17.6 µM)	0.06 (≈ 0.132 µM)	0.06 (≈ 0.132 µM)	0.06 (≈ 0.132 µM)	0.06 (≈ 0.132 µM)	0.06 (≈ 0.132 µM)	0.06 (≈ 0.132 µM)	0.06 (≈ 0.132 µM)	0.06 (≈ 0.132 µM)	0.06 (≈ 0.132 µM)	kcat (Klebsiella pneumoniae [25]): < 0.1 s⁻¹; Km (Klebsiella pneumoniae [26]): 168 µM; kcat (Klebsiella pneumoniae [26]): 43 s⁻¹; kcat/Km (Klebsiella pneumoniae [27]): 260000 M⁻¹ s⁻¹; fold change (FC) (Klebsiella pneumoniae [28]): 2.7; MIC (Klebsiella pneumoniae [21]): 16 µg/mL (≈ 35.1 µM); MIC (Escherichia coli [22]): 0.06 µg/mL (≈ 0.132 µM); MIC (Escherichia coli [23]): 0.06 µg/mL (≈ 0.132 µM); MIC (Escherichia coli [24]): 0.06 µg/mL (≈ 0.132 µM)
CC(=O)OCC1=C(C(=O)O)N2C(=O)[C@@H](NC(=O)Cc3cccs3)[C@H]2SC1 [CEPHALOTHIN]	256 (≈ 646 µM)	4 (≈ 10.1 µM)	4 (≈ 10.1 µM)	4 (≈ 10.1 µM)	4 (≈ 10.1 µM)	4 (≈ 10.1 µM)	2 (≈ 5.04 µM)	16 (≈ 40.4 µM)	32 (≈ 80.7 µM)	256 (≈ 646 µM)	512 (≈ 1290 µM)	4 (≈ 10.1 µM)	8 (≈ 20.2 µM)	16 (≈ 40.4 µM)	8 (≈ 20.2 µM)	16 (≈ 40.4 µM)	4 (≈ 10.1 µM)	32 (≈ 80.7 µM)	4 (≈ 10.1 µM)	4 (≈ 10.1 µM)	Km (Klebsiella pneumoniae [25]): 30 µM; kcat (Klebsiella pneumoniae [25]): 26 s⁻¹; Km (Klebsiella pneumoniae [26]): 18 µM; kcat (Klebsiella pneumoniae [26]): 65 s⁻¹; kcat/Km (Klebsiella pneumoniae [27]): 3.6e+06 M⁻¹ s⁻¹; kcat/Km (Klebsiella pneumoniae [29]): 900000 M⁻¹ s⁻¹; fold change (FC) (Klebsiella pneumoniae [28]): 2.7; MIC (Klebsiella pneumoniae [21]): 1020 µg/mL (≈ 2580 µM); MIC (Escherichia coli [22]): 4 µg/mL (≈ 10.1 µM); MIC (Escherichia coli [23]): 4 µg/mL (≈ 10.1 µM); MIC (Escherichia coli [24]): 16 µg/mL (≈ 40.4 µM)
O=C(O)[C@H]1/C(=C/CO)O[C@@H]2CC(=O)N21 [CLAVULANIC ACID]																					Ki [30]: 13 µM; fold change (FC) (Klebsiella pneumoniae [31]): 1.7; fold change (FC) (Klebsiella pneumoniae [32]): 5; Ki [33]: 55 µM
C[C@@H](O)[C@H]1C(=O)N2C(C(=O)O)=C(S[C@@H]3CN[C@H](CNS(N)(=O)=O)C3)[C@H](C)[C@H]12 [DORIPENEM]	0.25 (≈ 0.595 µM)	0.06 (≈ 0.143 µM)	0.06 (≈ 0.143 µM)	0.06 (≈ 0.143 µM)	0.06 (≈ 0.143 µM)	0.06 (≈ 0.143 µM)	0.06 (≈ 0.143 µM)	0.06 (≈ 0.143 µM)	0.06 (≈ 0.143 µM)	0.25 (≈ 0.595 µM)	4 (≈ 9.51 µM)	0.06 (≈ 0.143 µM)	0.06 (≈ 0.143 µM)	0.06 (≈ 0.143 µM)	0.06 (≈ 0.143 µM)	0.06 (≈ 0.143 µM)	0.06 (≈ 0.143 µM)	0.06 (≈ 0.143 µM)	0.06 (≈ 0.143 µM)	0.06 (≈ 0.143 µM)	MIC (Klebsiella pneumoniae [21]): 4 µg/mL (≈ 9.51 µM); MIC (Escherichia coli [22]): 0.06 µg/mL (≈ 0.143 µM); MIC (Escherichia coli [23]): 0.06 µg/mL (≈ 0.143 µM); MIC (Escherichia coli [24]): 0.06 µg/mL (≈ 0.143 µM)
